From ChEMBL document CHEMBL4330069, “Boosting the efficacy of anti-MRSA β-lactam antibiotics via an easily accessible, non-cytotoxic and orally bioavailable FtsZ inhibitor” (Eur J Med Chem, 2019)
Converted amounts (≈) assume the structure as drawn.

Experiments:
Assay type in all cases: functional
Staphylococcus aureus [1] = assay: Antibacterial activity against multidrug-resistant Staphylococcus aureus isolate 2895 by broth microdilution assay
In short: (§1)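 Broth microdilution MIC per CLSI guidelines against clinical MRSA isolates, for β-lactams and test compound alone and in combination. Compounds were dissolved in DMSO. Growth was read by eye, in duplicate. FIC index = FIC(compound) + FIC(drug); synergy defined as FIC index ≤0.5.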

Staphylococcus aureus [2] = assay: Antibacterial activity against multidrug-resistant Staphylococcus aureus isolate 1749 by broth microdilution assay; in short: as §1
Staphylococcus aureus [3] = assay: Antibacterial activity against multidrug-resistant Staphylococcus aureus isolate 2728 by broth microdilution assay; in short: as §1
Staphylococcus aureus [4] = assay: Antibacterial activity against multidrug-resistant Staphylococcus aureus isolate 200 by broth microdilution assay; in short: as §1
Staphylococcus aureus [5] = assay: Antibacterial activity against multidrug-resistant Staphylococcus aureus isolate 85 by broth microdilution assay; in short: as §1
Staphylococcus aureus [6] = assay: Synergistic antibacterial activity against multidrug-resistant Staphylococcus aureus isolate 1344 in presence of amoxicillin by broth microdilution assay
In short: (§2)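 Clinical MRSA isolate panel; compound and β-lactam tested alone and in combination by CLSI broth microdilution, compounds dissolved in DMSO, growth inhibition scored by eye, run in duplicate. FIC index = FIC(compound) + FIC(drug), each the MIC in combination divided by the MIC alone; an index ≤ 0.5 was called synergy.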

Staphylococcus aureus [7] = assay: Synergistic antibacterial activity against multidrug-resistant Staphylococcus aureus isolate 757 in presence of amoxicillin by broth microdilution assay
Staphylococcus aureus [8] = assay: Synergistic antibacterial activity against multidrug-resistant Staphylococcus aureus isolate 3332 in presence of methicillin by broth microdilution assay
In short: (§3)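 CLSI broth microdilution on clinical MRSA isolates. MICs were measured for the β-lactam alone, the test agent alone and the two combined. Compounds were dissolved in DMSO, and growth inhibition was scored by eye. FIC index is the sum, over both agents, of MIC in combination divided by MIC alone. An FIC index ≤0.5 was taken as synergy.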

Staphylococcus aureus [9] = assay: Synergistic antibacterial activity against multidrug-resistant Staphylococcus aureus isolate 774 in presence of methicillin by broth microdilution assay
Staphylococcus aureus [10] = assay: Synergistic antibacterial activity against multidrug-resistant Staphylococcus aureus isolate 231 in presence of cloxacillin by broth microdilution assay; in short: as §2
Staphylococcus aureus [11] = assay: Synergistic antibacterial activity against multidrug-resistant Staphylococcus aureus isolate 3411 in presence of cloxacillin by broth microdilution assay
Staphylococcus aureus [12] = assay: Synergistic antibacterial activity against multidrug-resistant Staphylococcus aureus isolate 2516 in presence of cloxacillin by broth microdilution assay; in short: as §3
Staphylococcus aureus [13] = assay: Synergistic antibacterial activity against multidrug-resistant Staphylococcus aureus isolate 2973 in presence of cloxacillin by broth microdilution assay; in short: as §3
Staphylococcus aureus [14] = assay: Synergistic antibacterial activity against multidrug-resistant Staphylococcus aureus isolate 85 in presence of cloxacillin by broth microdilution assay
Staphylococcus aureus [15] = assay: Synergistic antibacterial activity against multidrug-resistant Staphylococcus aureus isolate 358 in presence of cefuroxime by broth microdilution assay
Staphylococcus aureus [16] = assay: Synergistic antibacterial activity against multidrug-resistant Staphylococcus aureus isolate 2973 in presence of cefuroxime by broth microdilution assay; in short: as §3
Staphylococcus aureus [17] = assay: Synergistic antibacterial activity against multidrug-resistant Staphylococcus aureus isolate 254 in presence of meropenem by broth microdilution assay; in short: as §3
Staphylococcus aureus [18] = assay: Synergistic antibacterial activity against multidrug-resistant Staphylococcus aureus isolate 417 in presence of meropenem by broth microdilution assay
Staphylococcus aureus [19] = assay: Synergistic antibacterial activity against multidrug-resistant Staphylococcus aureus isolate 256 in presence of meropenem by broth microdilution assay; in short: as §3
Staphylococcus aureus [20] = assay: Synergistic antibacterial activity against multidrug-resistant Staphylococcus aureus isolate 1402 in presence of meropenem by broth microdilution assay; in short: as §2
Staphylococcus aureus [21] = assay: Synergistic antibacterial activity against multidrug-resistant Staphylococcus aureus isolate 1449 in presence of meropenem by broth microdilution assay; in short: as §2
Staphylococcus aureus [22] = assay: Synergistic antibacterial activity against multidrug-resistant Staphylococcus aureus isolate 3267 assessed as fractional Inhibitory concentration index in presence of amoxicillin by broth microdilution assay
Staphylococcus aureus [23] = assay: Synergistic antibacterial activity against multidrug-resistant Staphylococcus aureus isolate 757 assessed as fractional Inhibitory concentration index in presence of amoxicillin by broth microdilution assay
Staphylococcus aureus [24] = assay: Synergistic antibacterial activity against multidrug-resistant Staphylococcus aureus isolate 1749 assessed as fractional Inhibitory concentration index in presence of amoxicillin by broth microdilution assay
In short: (§4)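 CLSI broth microdilution run on clinical MRSA isolates with each β-lactam alone, the test agent alone, and the two combined; agents dissolved in DMSO. Growth inhibition was read by eye. FIC index = FIC(compound) + FIC(β-lactam), where each FIC is the MIC in combination divided by the MIC alone. An index ≤0.5 was taken as synergy.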

Staphylococcus aureus [25] = assay: Synergistic antibacterial activity against multidrug-resistant Staphylococcus aureus isolate 1344 assessed as fractional Inhibitory concentration index in presence of methicillin by broth microdilution assay; in short: as §4
Staphylococcus aureus [26] = assay: Synergistic antibacterial activity against multidrug-resistant Staphylococcus aureus isolate 256 assessed as fractional Inhibitory concentration index in presence of methicillin by broth microdilution assay
Staphylococcus aureus [27] = assay: Synergistic antibacterial activity against multidrug-resistant Staphylococcus aureus isolate 2728 assessed as fractional Inhibitory concentration index in presence of methicillin by broth microdilution assay
Staphylococcus aureus [28] = assay: Synergistic antibacterial activity against multidrug-resistant Staphylococcus aureus isolate 2516 assessed as fractional Inhibitory concentration index in presence of cloxacillin by broth microdilution assay; in short: as §4
Staphylococcus aureus [29] = assay: Synergistic antibacterial activity against multidrug-resistant Staphylococcus aureus isolate 1749 assessed as fractional Inhibitory concentration index in presence of cloxacillin by broth microdilution assay; in short: as §4
Staphylococcus aureus [30] = assay: Synergistic antibacterial activity against multidrug-resistant Staphylococcus aureus isolate 1717 assessed as fractional Inhibitory concentration index in presence of cloxacillin by broth microdilution assay; in short: as §4
Staphylococcus aureus [31] = assay: Synergistic antibacterial activity against multidrug-resistant Staphylococcus aureus isolate 774 assessed as fractional Inhibitory concentration index in presence of cloxacillin by broth microdilution assay
Staphylococcus aureus [32] = assay: Synergistic antibacterial activity against multidrug-resistant Staphylococcus aureus isolate 757 assessed as fractional Inhibitory concentration index in presence of cefuroxime by broth microdilution assay
Staphylococcus aureus [33] = assay: Synergistic antibacterial activity against multidrug-resistant Staphylococcus aureus isolate 2224 assessed as fractional Inhibitory concentration index in presence of cefuroxime by broth microdilution assay; in short: as §4
Staphylococcus aureus [34] = assay: Synergistic antibacterial activity against multidrug-resistant Staphylococcus aureus isolate 200 assessed as fractional Inhibitory concentration index in presence of cefuroxime by broth microdilution assay; in short: as §4
Staphylococcus aureus [35] = assay: Synergistic antibacterial activity against multidrug-resistant Staphylococcus aureus isolate 231 assessed as fractional Inhibitory concentration index in presence of meropenem by broth microdilution assay; in short: as §4
Staphylococcus aureus [36] = assay: Synergistic antibacterial activity against multidrug-resistant Staphylococcus aureus isolate 2919 assessed as fractional Inhibitory concentration index in presence of meropenem by broth microdilution assay
Staphylococcus aureus [37] = assay: Synergistic antibacterial activity against multidrug-resistant Staphylococcus aureus isolate 2728 assessed as fractional Inhibitory concentration index in presence of meropenem by broth microdilution assay
Staphylococcus aureus [38] = assay: Synergistic antibacterial activity against multidrug-resistant Staphylococcus aureus isolate 2224 assessed as fractional Inhibitory concentration index in presence of meropenem by broth microdilution assay; in short: as §4
Staphylococcus aureus [39] = assay: Synergistic antibacterial activity against multidrug-resistant Staphylococcus aureus isolate 85 assessed as fractional Inhibitory concentration index in presence of meropenem by broth microdilution assay

CCCCCCCCCNc1ccc(F)c(C(N)=O)c1F
MIC (Staphylococcus aureus [1]): 16 µg/mL (≈ 53.6 µM) | MIC (Staphylococcus aureus [2]): 2 µg/mL (≈ 6.7 µM) | MIC (Staphylococcus aureus [3]): 128 µg/mL (≈ 429 µM) | MIC (Staphylococcus aureus [4]): 1020 µg/mL (≈ 3430 µM) | MIC (Staphylococcus aureus [5]): 1020 µg/mL (≈ 3430 µM) | MIC (Staphylococcus aureus [6]): 16 µg/mL | MIC (Staphylococcus aureus [7]): 2 µg/mL | MIC (Staphylococcus aureus [8]): 4 µg/mL | MIC (Staphylococcus aureus [9]): 4 µg/mL | MIC (Staphylococcus aureus [10]): 2 µg/mL | MIC (Staphylococcus aureus [11]): 1 µg/mL | MIC (Staphylococcus aureus [12]): 2 µg/mL | MIC (Staphylococcus aureus [13]): 1 µg/mL | MIC (Staphylococcus aureus [14]): 0.5 µg/mL | MIC (Staphylococcus aureus [15]): 2 µg/mL | MIC (Staphylococcus aureus [16]): 4 µg/mL | MIC (Staphylococcus aureus [17]): 8 µg/mL | MIC (Staphylococcus aureus [18]): 4 µg/mL | MIC (Staphylococcus aureus [19]): 8 µg/mL | MIC (Staphylococcus aureus [20]): 4 µg/mL | MIC (Staphylococcus aureus [21]): 4 µg/mL | fractional inhibitory concentration index (FICI) (Staphylococcus aureus [22]): 0.3 | fractional inhibitory concentration index (FICI) (Staphylococcus aureus [23]): 0.3 | fractional inhibitory concentration index (FICI) (Staphylococcus aureus [24]): 1 | fractional inhibitory concentration index (FICI) (Staphylococcus aureus [25]): 0.3 | fractional inhibitory concentration index (FICI) (Staphylococcus aureus [26]): 0 | fractional inhibitory concentration index (FICI) (Staphylococcus aureus [27]): 0.2 | fractional inhibitory concentration index (FICI) (Staphylococcus aureus [28]): 0.2 | fractional inhibitory concentration index (FICI) (Staphylococcus aureus [29]): 1.3 | fractional inhibitory concentration index (FICI) (Staphylococcus aureus [30]): 2.5 | fractional inhibitory concentration index (FICI) (Staphylococcus aureus [31]): 0.5 | fractional inhibitory concentration index (FICI) (Staphylococcus aureus [32]): 0.1 | fractional inhibitory concentration index (FICI) (Staphylococcus aureus [33]): 0.3 | fractional inhibitory concentration index (FICI) (Staphylococcus aureus [34]): 1 | fractional inhibitory concentration index (FICI) (Staphylococcus aureus [35]): 0.6 | fractional inhibitory concentration index (FICI) (Staphylococcus aureus [36]): 4.3 | fractional inhibitory concentration index (FICI) (Staphylococcus aureus [37]): 2 | fractional inhibitory concentration index (FICI) (Staphylococcus aureus [38]): 4 | fractional inhibitory concentration index (FICI) (Staphylococcus aureus [39]): 4
